Assay results: ChEMBL document CHEMBL3797202, “Novel Oxindole Sulfonamides and Sulfamides: EPZ031686, the First Orally Bioavailable Small Molecule SMYD3 Inhibitor” (ACS Med Chem Lett, 2016)

Legend:
[1] = molecular target: T1, Histone-lysine N-methyltransferase NSD3 (Homo sapiens) (UniProt Q9BZ95); test: Inhibition of WHSC1L1 (unknown origin) at 10 uM relative to control
T1 sequence (whole entry): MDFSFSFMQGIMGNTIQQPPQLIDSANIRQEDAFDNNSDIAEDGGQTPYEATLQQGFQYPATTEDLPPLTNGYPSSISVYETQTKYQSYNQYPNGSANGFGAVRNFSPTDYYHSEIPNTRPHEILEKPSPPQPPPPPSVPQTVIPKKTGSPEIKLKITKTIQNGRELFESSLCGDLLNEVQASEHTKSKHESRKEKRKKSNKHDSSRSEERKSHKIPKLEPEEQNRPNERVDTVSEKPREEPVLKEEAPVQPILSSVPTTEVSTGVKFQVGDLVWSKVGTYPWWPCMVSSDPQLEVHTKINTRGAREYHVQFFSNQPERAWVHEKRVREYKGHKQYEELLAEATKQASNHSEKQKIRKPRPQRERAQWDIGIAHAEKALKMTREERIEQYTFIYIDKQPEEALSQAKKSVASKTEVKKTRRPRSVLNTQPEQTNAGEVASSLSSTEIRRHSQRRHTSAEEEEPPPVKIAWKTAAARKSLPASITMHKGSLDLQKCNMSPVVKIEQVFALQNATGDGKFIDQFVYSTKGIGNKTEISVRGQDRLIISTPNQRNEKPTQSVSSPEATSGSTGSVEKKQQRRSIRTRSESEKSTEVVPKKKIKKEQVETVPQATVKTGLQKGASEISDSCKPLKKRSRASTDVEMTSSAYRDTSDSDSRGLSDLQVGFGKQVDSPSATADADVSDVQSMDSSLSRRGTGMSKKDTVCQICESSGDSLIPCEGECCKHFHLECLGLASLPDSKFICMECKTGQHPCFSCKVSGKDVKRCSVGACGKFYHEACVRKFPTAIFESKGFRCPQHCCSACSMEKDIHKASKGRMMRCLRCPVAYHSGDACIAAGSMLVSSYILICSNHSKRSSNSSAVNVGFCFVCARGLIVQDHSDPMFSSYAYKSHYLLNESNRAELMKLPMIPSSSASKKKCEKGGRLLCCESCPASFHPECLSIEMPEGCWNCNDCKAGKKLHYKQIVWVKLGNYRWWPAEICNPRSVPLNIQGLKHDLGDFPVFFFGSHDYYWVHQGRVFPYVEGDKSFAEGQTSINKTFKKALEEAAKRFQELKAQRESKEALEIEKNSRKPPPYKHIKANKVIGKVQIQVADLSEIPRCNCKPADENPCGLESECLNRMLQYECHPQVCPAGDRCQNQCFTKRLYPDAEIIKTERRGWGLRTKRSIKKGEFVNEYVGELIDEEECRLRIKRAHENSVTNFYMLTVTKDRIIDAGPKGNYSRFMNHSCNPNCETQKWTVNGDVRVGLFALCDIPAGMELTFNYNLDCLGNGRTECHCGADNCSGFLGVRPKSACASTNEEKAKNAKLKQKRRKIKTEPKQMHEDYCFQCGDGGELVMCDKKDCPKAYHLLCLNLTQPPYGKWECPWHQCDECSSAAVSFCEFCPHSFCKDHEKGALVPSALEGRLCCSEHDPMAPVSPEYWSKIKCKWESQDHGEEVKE

[2] = Intrinsic clearance in CD1 mouse liver microsomes at 1 uM incubated for 5 to 45 mins by LC-MS/MS analysis in presence of NADPH; type: ADME; conditions: read-out: CLH
Outline: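 Mouse liver microsomal incubations; clearance scaled from microsomal data and reported as a mean value.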

[3] = molecular target: Protein arginine N-methyltransferase 6 (Homo sapiens) (UniProt Q96LA8); test: Inhibition of PRMT6 (unknown origin) at 10 uM relative to control
Protein arginine N-methyltransferase 6 (Homo sapiens), sequence (Q96LA8 whole entry, looked up): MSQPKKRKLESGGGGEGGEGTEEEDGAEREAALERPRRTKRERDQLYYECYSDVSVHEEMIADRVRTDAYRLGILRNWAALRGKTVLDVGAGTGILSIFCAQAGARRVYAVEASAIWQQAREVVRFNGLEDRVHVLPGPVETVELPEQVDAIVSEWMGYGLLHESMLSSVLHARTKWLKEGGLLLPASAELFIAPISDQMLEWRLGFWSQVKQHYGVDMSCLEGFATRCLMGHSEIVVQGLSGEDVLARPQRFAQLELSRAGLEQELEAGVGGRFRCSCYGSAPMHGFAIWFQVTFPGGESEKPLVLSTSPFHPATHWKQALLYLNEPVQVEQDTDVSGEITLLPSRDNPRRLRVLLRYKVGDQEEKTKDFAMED

[4] = molecular target: Histone-lysine N-methyltransferase, H3 lysine-79 specific (Homo sapiens) (UniProt Q8TEK3); test: Inhibition of DOT1L (unknown origin) at 10 uM relative to control
Histone-lysine N-methyltransferase, H3 lysine-79 specific (Homo sapiens), sequence (Q8TEK3 whole entry, looked up): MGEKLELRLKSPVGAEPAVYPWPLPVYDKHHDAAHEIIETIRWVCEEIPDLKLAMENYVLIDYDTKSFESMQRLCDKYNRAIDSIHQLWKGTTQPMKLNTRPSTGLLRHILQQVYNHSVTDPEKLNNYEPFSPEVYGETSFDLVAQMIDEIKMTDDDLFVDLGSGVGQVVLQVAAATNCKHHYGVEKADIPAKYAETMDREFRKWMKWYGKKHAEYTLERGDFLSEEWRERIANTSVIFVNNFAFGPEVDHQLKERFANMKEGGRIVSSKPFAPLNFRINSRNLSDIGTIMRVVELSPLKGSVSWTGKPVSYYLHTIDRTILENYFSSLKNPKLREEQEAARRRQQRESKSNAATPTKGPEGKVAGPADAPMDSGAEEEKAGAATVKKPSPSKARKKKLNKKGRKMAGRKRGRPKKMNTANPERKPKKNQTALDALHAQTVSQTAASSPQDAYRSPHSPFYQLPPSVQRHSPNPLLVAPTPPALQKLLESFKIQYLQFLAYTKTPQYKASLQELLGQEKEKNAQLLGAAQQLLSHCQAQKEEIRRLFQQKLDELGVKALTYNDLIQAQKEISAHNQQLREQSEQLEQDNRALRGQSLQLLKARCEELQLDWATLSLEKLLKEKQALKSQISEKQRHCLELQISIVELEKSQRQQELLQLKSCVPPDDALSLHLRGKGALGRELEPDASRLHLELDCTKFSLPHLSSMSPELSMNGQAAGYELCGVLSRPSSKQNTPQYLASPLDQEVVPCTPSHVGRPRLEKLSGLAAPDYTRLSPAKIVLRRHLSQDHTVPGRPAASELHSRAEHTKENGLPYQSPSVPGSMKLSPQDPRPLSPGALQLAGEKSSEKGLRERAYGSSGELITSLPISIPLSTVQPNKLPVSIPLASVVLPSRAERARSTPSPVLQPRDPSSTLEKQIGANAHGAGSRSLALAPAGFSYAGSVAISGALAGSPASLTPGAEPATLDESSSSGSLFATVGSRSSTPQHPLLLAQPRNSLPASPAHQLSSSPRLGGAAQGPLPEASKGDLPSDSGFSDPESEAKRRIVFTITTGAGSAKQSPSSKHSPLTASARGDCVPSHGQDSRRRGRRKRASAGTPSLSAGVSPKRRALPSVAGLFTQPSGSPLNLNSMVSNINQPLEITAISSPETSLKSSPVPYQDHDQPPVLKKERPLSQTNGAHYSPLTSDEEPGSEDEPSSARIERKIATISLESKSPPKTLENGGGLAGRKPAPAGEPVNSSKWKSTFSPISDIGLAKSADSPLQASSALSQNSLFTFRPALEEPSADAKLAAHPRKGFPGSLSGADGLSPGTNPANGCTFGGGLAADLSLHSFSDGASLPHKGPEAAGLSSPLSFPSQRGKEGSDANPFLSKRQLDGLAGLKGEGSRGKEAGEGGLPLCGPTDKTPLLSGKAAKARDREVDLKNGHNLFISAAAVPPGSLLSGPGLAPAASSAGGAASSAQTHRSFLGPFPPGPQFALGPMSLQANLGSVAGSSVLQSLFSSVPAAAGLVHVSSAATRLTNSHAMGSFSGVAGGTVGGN

[5] = molecular target: T2, Histone-lysine N-methyltransferase NSD2 (Homo sapiens) (UniProt O96028); test: Inhibition of WHSC1 (unknown origin) at 10 uM relative to control
T2 sequence (whole entry): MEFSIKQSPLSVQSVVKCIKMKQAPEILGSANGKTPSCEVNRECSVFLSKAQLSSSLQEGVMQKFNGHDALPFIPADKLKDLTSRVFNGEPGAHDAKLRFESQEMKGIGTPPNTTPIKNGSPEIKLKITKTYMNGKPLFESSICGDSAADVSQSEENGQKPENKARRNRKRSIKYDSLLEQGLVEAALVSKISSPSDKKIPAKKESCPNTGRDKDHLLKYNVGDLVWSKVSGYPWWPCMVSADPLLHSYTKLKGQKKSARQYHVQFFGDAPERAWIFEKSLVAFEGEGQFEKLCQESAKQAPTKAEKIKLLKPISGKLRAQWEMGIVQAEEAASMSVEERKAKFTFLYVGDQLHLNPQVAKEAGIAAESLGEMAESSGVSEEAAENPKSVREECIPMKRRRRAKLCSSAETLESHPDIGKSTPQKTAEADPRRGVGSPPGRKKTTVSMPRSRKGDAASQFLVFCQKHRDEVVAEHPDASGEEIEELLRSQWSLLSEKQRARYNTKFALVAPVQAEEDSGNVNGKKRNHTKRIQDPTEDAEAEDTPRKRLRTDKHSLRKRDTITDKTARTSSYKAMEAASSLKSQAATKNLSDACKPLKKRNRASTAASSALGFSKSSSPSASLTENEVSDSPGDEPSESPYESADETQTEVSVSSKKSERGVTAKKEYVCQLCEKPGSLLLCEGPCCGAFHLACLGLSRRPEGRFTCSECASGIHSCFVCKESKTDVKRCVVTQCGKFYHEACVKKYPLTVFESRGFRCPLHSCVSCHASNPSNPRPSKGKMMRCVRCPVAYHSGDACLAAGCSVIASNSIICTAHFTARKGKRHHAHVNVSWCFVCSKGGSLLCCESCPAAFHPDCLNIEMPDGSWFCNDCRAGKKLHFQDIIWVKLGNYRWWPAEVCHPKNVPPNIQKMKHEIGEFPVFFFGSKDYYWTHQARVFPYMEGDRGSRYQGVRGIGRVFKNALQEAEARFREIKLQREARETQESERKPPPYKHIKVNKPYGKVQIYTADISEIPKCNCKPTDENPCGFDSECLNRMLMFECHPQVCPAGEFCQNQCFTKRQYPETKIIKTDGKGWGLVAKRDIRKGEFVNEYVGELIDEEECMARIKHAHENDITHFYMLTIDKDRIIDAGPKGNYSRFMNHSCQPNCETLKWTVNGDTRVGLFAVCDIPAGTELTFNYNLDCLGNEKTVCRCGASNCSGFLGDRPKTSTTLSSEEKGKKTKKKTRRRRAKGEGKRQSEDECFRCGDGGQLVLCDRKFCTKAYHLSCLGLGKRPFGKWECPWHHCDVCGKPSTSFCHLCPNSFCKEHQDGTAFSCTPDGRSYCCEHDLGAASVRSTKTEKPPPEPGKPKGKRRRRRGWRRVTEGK

Structure (SMILES) | inhibition [1] | CLint scaled at 1 µM [2] | inhibition [3] | inhibition [4] | inhibition [5]
O=C1Cc2cc(C(=O)N[C@H]3C[C@H]4CC[C@@H](C3)N4S(=O)(=O)CC3CCN(CCCC(F)(F)F)CC3)c(Cl)cc2N1 | < 30% | 24 mL/min/kg | < 30% | < 30% | < 30%
O=C1Cc2cc(C(=O)N[C@H]3C[C@H]4CC[C@@H](C3)N4S(=O)(=O)N3CCC(NCc4ccccc4)CC3)c(Cl)cc2N1 | < 30% | 34 mL/min/kg | < 30% | < 30% | < 30%
